Series [1] has as its system MIA PaCa-2. The experiment in a line: Cytotoxicity against human MIAPaCa2 cells incubated for 3 hrs measured after 3 to 4 hrs in presence of plasmin. The format is functional, cell-based.
Series [2] concerns MCF7. The experiment in a line: Cytotoxicity against human MCF7 cells incubated for 3 hrs measured after 3 to 4 hrs in presence of plasmin. The format is functional, cell-based.
The subject of series [3] is MCF7. The experiment in a line: Cytotoxicity against human MCF7 cells incubated for 3 hrs measured after 3 to 4 hrs in absence of plasmin. The format is functional, cell-based.
The test system of series [4] is MIA PaCa-2. The series can be described thus: Cytotoxicity against human MIAPaCa2 cells incubated for 3 hrs measured after 3 to 4 hrs in absence of plasmin. The format is functional, cell-based.
The nature of series [5]: Prodrug conversion assessed as release of human plasmin induced active dozax at 50 uM pH 7.4 in PBS by RP-HPLC. The class given is ADME. As to conditions: buffer, pH 7.4, 50 µM. The essentials:
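50 µM prodrug with 1.2 µg/mL human plasmin in PBS pH 7.4 at 37 °C. Samples taken over time, ethanol-quenched, analysed by RP-HPLC at 480 nm for prodrug and dox; repeated runs fit to single-exponential association model.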

Series [6] in a line: Prodrug conversion assessed as release of active dozax in absence of plasmin at 50 uM pH 7.4 in PBS by RP-HPLC. The class given is ADME. As to conditions: buffer, pH 7.4, 50 µM. The essentials:
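Enzyme-free control: 50 µM prodrug in PBS at 37 °C over 24 h, RP-HPLC monitoring dox at 480 nm.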

Series [7] concerns COc1cccc2c1C(=O)c1c(O)c3c(c(O)c1C2=O)C[C@@](O)(C(=O)CO)C[C@@H]3O[C@H]1C[C@H]2[C@H](OCN2C(=O)OCc2ccc(NC(=O)[C@H](CCCCN)NC(=O)[C@H](Cc3ccccc3)NC(=O)[C@@H](C)NC(=O)CNC(C)=O)cc2)[C@H](C)O1. The series can be described thus: Activity of human cathepsin B assessed as enzyme catalytic turnover for compound hydrolysis at 50 uM at pH 6.5 in PBS buffer containing 10 mM N-acetylcysteine by RP-HPLC. The method, boiled down: (§1)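 Michaelis-Menten kinetics, substrate 10–400 µM at 37 °C. Plasmin: 0.2 U, PBS pH 7.4, 4 min. Cathepsin B: 0.08 U, PBS-NAC pH 6.5, 20 min. Quenched with equal volume ethanol, −20 °C ≥2 h, centrifuged, supernatant RP-HPLC at 480 nm. Rates (µM/min) fit by non-linear least squares; triplicates.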

The test system is the same in series [8]. The series can be described thus: Activity of human cathepsin B assessed as compound hydrolysis at 50 uM at pH 6.5 in PBS buffer containing 10 mM N-acetylcysteine by RP-HPLC. The method, boiled down: as §1
Substrate in series [9]: COc1cccc2c1C(=O)c1c(O)c3c(c(O)c1C2=O)C[C@@](O)(C(=O)CO)C[C@@H]3O[C@H]1C[C@H]2[C@H](OCN2C(=O)OCc2ccc(NC(=O)[C@H](CCCCN)NC(=O)[C@H](Cc3ccccc3)NC(=O)[C@@H](C)NC(=O)CNC(C)=O)cc2)[C@H](C)O1
The series can be described thus: Activity of human plasmin assessed as enzyme catalytic turnover for compound hydrolysis at 50 uM at pH 7.4 in PBS buffer by RP-HPLC. The method, boiled down:
as §1

Substrate in series [10]: COc1cccc2c1C(=O)c1c(O)c3c(c(O)c1C2=O)C[C@@](O)(C(=O)CO)C[C@@H]3O[C@H]1C[C@H]2[C@H](OCN2C(=O)OCc2ccc(NC(=O)[C@H](CCCCN)NC(=O)[C@H](Cc3ccccc3)NC(=O)[C@@H](C)NC(=O)CNC(C)=O)cc2)[C@H](C)O1
The experiment in a line: Activity of human plasmin assessed as compound hydrolysis at 50 uM at pH 7.4 in PBS buffer by RP-HPLC. The method, boiled down: as §1

These results are taken from ChEMBL document CHEMBL2169769, “Synthesis and biological characterization of protease-activated prodrugs of doxazolidine” (J Med Chem, 2012).

Calls of active or inactive are those of the source. No cut-off for these calls is given here.

On to `COc1cccc2c1C(=O)c1c(O)c3c(c(O)c1C2=O)C[C@@](O)(C(=O)CO)C[C@@H]3O[C@H]1C[C@H]2[C@H](OCN2C(=O)OCc2ccc(NC(=O)[C@H](CCCCN)NC(=O)[C@H](Cc3ccccc3)NC(=O)[C@@H](C)N)cc2)[C@H](C)O1.O=P(O)(O)O`, for which the result with MIA PaCa-2 [1] and with MCF7 [2] was Active. Besides, the pIC50 result in the series on MCF7 [3] and in the series on MIA PaCa-2 [4] was “Active” each time. In addition, the Drug metabolism result in series [5] was “Active”. In series [6], the Stability entry is “Stable”.

For the molecule “Cathepsin B (Homo sapiens) (from UniProt P07858)”, the kcat – broadly, the number of substrate molecules converted per active site and unit of time at saturation – in series [7] amounted to 0.49 s⁻¹. Further, in series [8], the Km (as a rule, the substrate concentration at which the rate is half of its maximum) was determined as 108 µM and the Vmax (as a rule, the rate approached at saturating substrate) was found to be 1.32 µM/min.

For the molecule `COc1cccc2c1C(=O)c1c(O)c3c(c(O)c1C2=O)C[C@@](O)(C(=O)CO)C[C@@H]3O[C@H]1C[C@H](NC(=O)OCc2ccc(NC(=O)[C@H](CCCCN)NC(=O)[C@H](Cc3ccccc3)NC(=O)[C@@H](C)N)cc2)[C@H](O)[C@H](C)O1`, in the series with MCF7 [3], the IC50 (usually the midpoint of a concentration-inhibition curve) was under 1 µM. The pIC50 result in the series with MIA PaCa-2 [4] was “inactive”.

B1: Plasminogen (Homo sapiens), P00747 (protein)
chain: MEHKEVVLLLLLFLKSGQGEPLDDYVNTQGASLFSVTKKQLGAGSIEECAAKCEEDEEFTCRAFQYHSKEQQCVIMAENRKSSIIIRMRDVVLFEKKVYLSECKTGNGKNYRGTMSKTKNGITCQKWSSTSPHRPRFSPATHPSEGLEENYCRNPDNDPQGPWCYTTDPEKRYDYCDILECEEECMHCSGENYDGKISKTMSGLECQAWDSQSPHAHGYIPSKFPNKNLKKNYCRNPDRELRPWCFTTDPNKRWELCDIPRCTTPPPSSGPTYQCLKGTGENYRGNVAVTVSGHTCQHWSAQTPHTHNRTPENFPCKNLDENYCRNPDGKRAPWCHTTNSQVRWEYCKIPSCDSSPVSTEQLAPTAPPELTPVVQDCYHGDGQSYRGTSSTTTTGKKCQSWSSMTPHRHQKTPENYPNAGLTMNYCRNPDADKGPWCFTTDPSVRWEYCNLKKCSGTEASVVAPPPVVLLPDVETPSEEDCMFGNGKGYRGKRATTVTGTPCQDWAAQEPHRHSIFTPETNPRAGLEKNYCRNPDGDVGGPWCYTTNPRKLYDYCDVPQCAAPSFDCGKPQVEPKKCPGRVVGGCVAHPHSWPWQVSLRTRFGMHFCGGTLISPEWVLTAAHCLEKSPRPSSYKVILGAHQEVNLEPHVQEIEVSRLFLEPTRKDIALLKLSSPAVITDKVIPACLPSPNYVVADRTECFITGWGETQGTFGAGLLKEAQLPVIENKVCNRYEFLNGRVQSTELCAGHLAGGTDSCQGDSGGPLVCFEKDKYILQGVTSWGLGCARPNKPGVYVRVSRFVTWIEGVMRNN
Take B1: the kcat in series [9] was 2.45 s⁻¹. Also, in [10], the Km came out at 171 µM and the Vmax turned out to be 3.76 µM/min.
